# Experiments:
# Details in all cases: stereoisomer not certain
# [1] = molecular target: T1, UniProt E9PVX1
# T1 sequence (whole entry): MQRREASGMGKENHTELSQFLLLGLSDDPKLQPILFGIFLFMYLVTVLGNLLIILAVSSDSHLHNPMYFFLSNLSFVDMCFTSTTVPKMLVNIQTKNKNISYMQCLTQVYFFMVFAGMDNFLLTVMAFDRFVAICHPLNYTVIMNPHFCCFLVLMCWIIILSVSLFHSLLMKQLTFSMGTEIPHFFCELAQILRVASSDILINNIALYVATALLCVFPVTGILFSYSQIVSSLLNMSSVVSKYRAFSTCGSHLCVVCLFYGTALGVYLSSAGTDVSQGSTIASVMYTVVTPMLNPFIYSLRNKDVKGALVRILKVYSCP
# Summary of the method: (§1)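 Each entry records the cell line, G-protein, co-transfected protein and tags used. Methods varied with the source, often transient luciferase assays in mammalian cell lines. A receptor–molecule pair is called responsive (active) if the original authors judged its signal statistically different from baseline and non-responsive (inactive) otherwise.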
# [2] = molecular target: T2, UniProt E9PZ66
# T2 sequence (whole entry): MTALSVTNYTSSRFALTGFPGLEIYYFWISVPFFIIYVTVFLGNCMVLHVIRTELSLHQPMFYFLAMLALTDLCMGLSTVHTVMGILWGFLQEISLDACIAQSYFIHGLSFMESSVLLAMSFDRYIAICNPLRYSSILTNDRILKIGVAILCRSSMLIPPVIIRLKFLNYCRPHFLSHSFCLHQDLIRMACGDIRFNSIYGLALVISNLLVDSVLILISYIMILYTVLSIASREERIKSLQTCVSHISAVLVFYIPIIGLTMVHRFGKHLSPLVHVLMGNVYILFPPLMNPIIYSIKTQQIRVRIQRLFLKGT
# Summary of the method: as §1
# [3] = molecular target: T3, UniProt E9Q4X7
# T3 sequence (whole entry): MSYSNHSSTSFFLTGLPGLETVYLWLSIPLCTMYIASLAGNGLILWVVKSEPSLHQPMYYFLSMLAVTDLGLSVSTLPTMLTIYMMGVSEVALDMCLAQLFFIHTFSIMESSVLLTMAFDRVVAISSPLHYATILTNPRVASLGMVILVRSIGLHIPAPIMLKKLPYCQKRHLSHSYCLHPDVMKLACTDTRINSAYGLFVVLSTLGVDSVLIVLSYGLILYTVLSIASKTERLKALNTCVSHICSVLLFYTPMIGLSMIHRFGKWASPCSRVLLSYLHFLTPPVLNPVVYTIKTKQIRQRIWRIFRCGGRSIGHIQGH
# Summary of the method: as §1
# [4] = molecular target: T4, UniProt E9Q546
# T4 sequence (whole entry): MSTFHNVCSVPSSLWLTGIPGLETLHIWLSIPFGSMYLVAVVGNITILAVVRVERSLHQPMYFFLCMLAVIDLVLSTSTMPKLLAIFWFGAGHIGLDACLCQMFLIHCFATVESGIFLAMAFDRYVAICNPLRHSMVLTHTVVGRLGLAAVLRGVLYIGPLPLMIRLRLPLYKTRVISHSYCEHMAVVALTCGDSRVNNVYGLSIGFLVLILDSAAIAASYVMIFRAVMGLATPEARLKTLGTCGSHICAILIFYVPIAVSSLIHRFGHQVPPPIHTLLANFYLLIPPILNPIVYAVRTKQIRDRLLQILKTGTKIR
# Summary of the method: as §1
# [5] = molecular target: T5, UniProt E9Q6Z7
# T5 sequence (whole entry): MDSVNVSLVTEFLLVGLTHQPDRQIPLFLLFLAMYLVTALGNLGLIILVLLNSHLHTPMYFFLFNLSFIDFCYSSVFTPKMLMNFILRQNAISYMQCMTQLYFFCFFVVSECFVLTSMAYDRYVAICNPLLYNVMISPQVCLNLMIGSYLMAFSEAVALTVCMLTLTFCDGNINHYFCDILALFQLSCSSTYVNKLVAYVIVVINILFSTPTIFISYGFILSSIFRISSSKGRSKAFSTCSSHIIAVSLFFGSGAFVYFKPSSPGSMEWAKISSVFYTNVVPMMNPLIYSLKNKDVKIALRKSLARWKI
# Summary of the method: as §1
# [6] = molecular target: T6, UniProt L7MU75
# T6 sequence (whole entry): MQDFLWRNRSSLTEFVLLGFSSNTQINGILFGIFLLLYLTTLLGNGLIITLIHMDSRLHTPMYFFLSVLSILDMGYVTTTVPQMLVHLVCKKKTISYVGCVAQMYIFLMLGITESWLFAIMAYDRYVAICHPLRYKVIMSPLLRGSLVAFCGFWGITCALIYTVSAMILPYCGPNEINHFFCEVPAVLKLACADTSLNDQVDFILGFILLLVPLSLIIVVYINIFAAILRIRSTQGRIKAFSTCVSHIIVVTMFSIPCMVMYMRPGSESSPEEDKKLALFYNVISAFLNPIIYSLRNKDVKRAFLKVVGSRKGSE
# Summary of the method: as §1
# [7] = molecular target: T7, UniProt L7N210
# T7 sequence (whole entry): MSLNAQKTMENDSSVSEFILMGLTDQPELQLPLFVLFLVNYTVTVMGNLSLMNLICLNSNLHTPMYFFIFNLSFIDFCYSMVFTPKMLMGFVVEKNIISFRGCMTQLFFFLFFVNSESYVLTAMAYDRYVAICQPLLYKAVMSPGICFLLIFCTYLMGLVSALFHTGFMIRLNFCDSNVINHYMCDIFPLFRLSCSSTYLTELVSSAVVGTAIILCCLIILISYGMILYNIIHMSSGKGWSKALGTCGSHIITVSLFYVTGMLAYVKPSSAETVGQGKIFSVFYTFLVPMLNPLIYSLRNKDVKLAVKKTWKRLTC
# Summary of the method: as §1
# [8] = molecular target: T8, UniProt Q3KPB0
# T8 sequence (whole entry): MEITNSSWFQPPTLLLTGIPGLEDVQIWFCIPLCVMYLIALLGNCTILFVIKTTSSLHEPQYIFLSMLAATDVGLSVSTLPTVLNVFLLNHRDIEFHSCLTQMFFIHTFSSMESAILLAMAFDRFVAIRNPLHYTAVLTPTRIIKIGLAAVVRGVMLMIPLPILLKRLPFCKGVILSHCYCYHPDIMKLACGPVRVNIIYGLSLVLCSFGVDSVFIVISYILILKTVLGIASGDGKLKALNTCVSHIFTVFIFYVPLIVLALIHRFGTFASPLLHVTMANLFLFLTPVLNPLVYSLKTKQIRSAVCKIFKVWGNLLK
# Summary of the method: as §1
# [9] = molecular target: T9, UniProt Q3U0P3
# T9 sequence (whole entry): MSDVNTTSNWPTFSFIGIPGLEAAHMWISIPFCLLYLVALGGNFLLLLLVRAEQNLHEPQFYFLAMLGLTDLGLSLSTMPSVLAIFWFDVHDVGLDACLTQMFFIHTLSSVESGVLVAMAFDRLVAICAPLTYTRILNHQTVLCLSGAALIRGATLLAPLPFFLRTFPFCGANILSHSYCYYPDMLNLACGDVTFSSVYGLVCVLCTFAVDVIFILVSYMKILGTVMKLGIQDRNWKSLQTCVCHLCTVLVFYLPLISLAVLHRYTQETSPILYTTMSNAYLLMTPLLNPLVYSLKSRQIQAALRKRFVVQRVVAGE
# Summary of the method: as §1
# [10] = molecular target: T10, UniProt Q7TQU8
# T10 sequence (whole entry): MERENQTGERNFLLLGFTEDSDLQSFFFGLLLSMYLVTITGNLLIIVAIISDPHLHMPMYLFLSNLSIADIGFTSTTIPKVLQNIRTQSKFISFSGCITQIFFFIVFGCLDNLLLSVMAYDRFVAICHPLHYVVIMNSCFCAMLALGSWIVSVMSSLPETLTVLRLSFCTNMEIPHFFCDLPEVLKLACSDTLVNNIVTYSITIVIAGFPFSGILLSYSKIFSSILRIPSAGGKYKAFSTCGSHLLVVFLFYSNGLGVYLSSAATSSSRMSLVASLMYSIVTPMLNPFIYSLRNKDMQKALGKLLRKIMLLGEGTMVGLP
# Summary of the method: as §1
# [11] = molecular target: T11, UniProt Q7TR79
# T11 sequence (whole entry): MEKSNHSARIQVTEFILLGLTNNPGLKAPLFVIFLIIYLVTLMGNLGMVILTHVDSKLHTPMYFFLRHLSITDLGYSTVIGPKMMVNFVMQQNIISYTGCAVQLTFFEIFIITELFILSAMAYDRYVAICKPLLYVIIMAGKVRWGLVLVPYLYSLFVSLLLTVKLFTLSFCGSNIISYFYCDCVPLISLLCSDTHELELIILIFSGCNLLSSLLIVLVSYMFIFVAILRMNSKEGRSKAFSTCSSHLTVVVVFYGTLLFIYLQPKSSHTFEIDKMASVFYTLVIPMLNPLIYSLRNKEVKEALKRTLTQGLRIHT
# Summary of the method: as §1
# [12] = molecular target: T12, UniProt E9Q9Z6
# T12 sequence (whole entry): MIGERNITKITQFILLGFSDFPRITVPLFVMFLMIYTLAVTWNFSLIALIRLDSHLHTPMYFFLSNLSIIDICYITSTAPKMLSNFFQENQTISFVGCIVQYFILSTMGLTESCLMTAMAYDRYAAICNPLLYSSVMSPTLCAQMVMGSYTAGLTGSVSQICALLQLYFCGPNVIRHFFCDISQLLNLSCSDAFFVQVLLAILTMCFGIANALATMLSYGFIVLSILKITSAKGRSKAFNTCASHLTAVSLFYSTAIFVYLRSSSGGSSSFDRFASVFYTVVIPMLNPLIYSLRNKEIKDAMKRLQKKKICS
# Summary of the method: as §1
Compound,odorant receptor agonist call [1],odorant receptor agonist call [2],odorant receptor agonist call [3],odorant receptor agonist call [4],odorant receptor agonist call [5],odorant receptor agonist call [6],odorant receptor agonist call [7],odorant receptor agonist call [8],odorant receptor agonist call [9],odorant receptor agonist call [10],odorant receptor agonist call [11],odorant receptor agonist call [12]
OCc1ccc2c(c1)OCO2,inactive,inactive,inactive,inactive,inactive,inactive,inactive,inactive,inactive,inactive,inactive,–
CC(=O)c1cc(C(C)(C)C)cc2c1CCC2(C)C,–,–,–,–,–,–,–,–,–,–,–,inactive
O=Cc1ccc2c(c1)OCO2,inactive,inactive,inactive,inactive,inactive,–,active,inactive,inactive,inactive,inactive,–

# Reference: the M2OR odorant receptor database
